High-throughput results (PubChem BioAssay)
Most compounds without a hit are left out; they make up all but 1.8% or so of the library.
TAG inh – inhibitors of triacylglycerol accumulation, primary screen, cell-based, uHTS, fluorescence, H9c2; inhibition, % at 12.5 µM; hit rate 0.66% among 230,000; H9c2 cells, Nile Red lipid (TAG) fluorescence; cells loaded with 200 µM oleic acid;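 active = pattern-corrected inhibition of lipid staining of at least 50% with the nuclear-stain viability signal not falling by more than 50%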;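 note: 0% = DMSO wells and 100% = triacsin C control wells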
Jurkat NFkB inh – inhibitors of induced NF-kB luciferase reporter, primary screen, TCR NF-kB activation inhibitor project, cell-based, luminescence, uHTS. Jurkat, PMA/ionomycin-induced NF-kB luciferase reporter. inhibition, % at 4 µM. hit rate 0.53% among 330,000; in the data active = inhibition above about 50%
hiPSC survival – enhancers of single-cell hiPSC survival, primary screen, ATPlite luminescence; hit rate 0.044% among 360,000; 100% = ROCK inhibitor wells, 0% = DMSO; survival enhancement, % at 20 µM; in the data active = survival enhancement above about 18%;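 note: cells exposed to compounds for 16 hours before the ATP read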
Gli-Sufu antag – Gli-Sufu pathway antagonists, primary screen, luciferase luminescence, Sufu-KO-LIGHT cells, uHTS. Sufu-KO-LIGHT fibroblasts, Gli luciferase reporter luminescence. inhibition, % at 5 µM. hit rate 0.74% among 340,000. AID 588413, 2011;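 active = inhibition above about 55%, limit read from the data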;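 note: 0% = DMSO-treated cells and 100% = wells with medium but no cells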
697 NFkB inh – inhibitors of PMA/ionomycin-induced NF-kB reporter, 697 cells, primary screen, B-cell NF-kB inhibitor project, cell-based, luminescence, uHTS. AID 435022, 2010. inhibition, % at 4 µM. 697 B-cell NF-kB luciferase reporter, 16 h. hit rate 0.33% among 330,000; in the data active = inhibition above about 35%
Hep lipid drop – inhibitors of hepatocyte lipid droplet formation, primary screen, imaging, high-throughput imaging, BODIPY stain. AML12 mouse hepatocytes, oleate lipid droplets. inhibition, % at 6.5 µM. hit rate 0.4% among 240,000;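 active = lipid droplet intensity inhibited by at least 50%, with more than 500 cells counted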
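Material: mouse AML12 hepatocyte cell line, fixed after treatment; Timing: compound with oleate, overnight; Technique: high-content imaging of BODIPY-stained droplets and DAPI nuclei; Probe or stimulus: oleate, 100 µM final; Dosing: compound at 6.5 µM only.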
Jurkat NFkB conf – PMA/ionomycin-induced NF-kB reporter inhibitors, Jurkat retest, confirmation, T-cell NF-kB inhibitor project, cell-based, luminescence, single concentration | shares compounds with Jurkat NFkB inh | Jurkat NF-kB luciferase, 16 h | inhibition, % at 4 µM | hit rate 27% among 2,700;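 active = inhibition reaching about 45% at 4 µM in either replicate, limit read from the data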;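 note: plate controls were PMA/ionomycin stimulated DMSO wells for no effect and unstimulated DMSO wells for full effect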
697 NFkB conf – PMA/ionomycin-induced NF-kB reporter inhibitors, 697 retest, confirmation, B-cell NF-kB inhibitor project, cell-based, luminescence, single concentration; shares compounds with 697 NFkB inh; 697 B-cell NF-kB luciferase, 16 h; inhibition, % at 4 µM; hit rate 35% among 2,000; AID 449746, 2010; in the data active = inhibition mostly above about 28%, no sharp cut-off; inactive = mostly below about 22%
H9c2 TAG conf – triacylglycerol accumulation inhibitors, retest, confirmation, cell-based, single concentration, Nile Red fluorescence, H9c2. shares compounds with TAG inh. H9c2 lipid accumulation; cells loaded with 200 µM oleic acid. inhibition, % at 12.5 µM. hit rate 71% among 990. AID 651629, 2012;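 active = mean inhibition across replicates of 40% or more; inactive = mean inhibition below 40%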;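 note: plate controls were DMSO only wells for no effect and Triacsin C treated wells for full effect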
* = called active by the depositor; i = inactive; · = not tested or not shown.

SMILES	TAG inh	Jurkat NFkB inh	hiPSC survival	Gli-Sufu antag	697 NFkB inh	Hep lipid drop	Jurkat NFkB conf	H9c2 TAG conf	others
CC(C)Nc1nc(SC(C)C(=O)Nc2ccccc2)nc(N(C)C)n1 (stereo not drawn)	13	-12	0	8	-10	12	·	·
O=C(Nc1nc2c(s1)CCCC2)c1cccs1	-9	-134	-2	-84	-252	17	·	·	697 NFkB conf=-264
CCOc1ccc(S(=O)(=O)NCc2ccccn2)cc1NC(=O)c1ccccc1	58*	53*	0	9	-26	·	46*	78*
O=c1cc(-c2ccccc2)[nH]c2ccccc12	66*	55*	3	32	-14	·	40	49*
COC(=O)c1c(-c2ccccc2)csc1NC(=O)c1c(-c2ccccc2)noc1C	·	-44	0	6	i	27	·	·	697 NFkB conf=i
Oc1c(C(c2cccs2)N2CCN(c3ccccc3)CC2)ccc2cccnc12 (stereo not drawn)	·	-10	·	·	-38	22	·	·
Cc1cccc2c(C(=O)N3CCN(c4ccccc4)CC3)cc(-c3ccncc3)nc12	60*	60*	0	20	8	-176	-3	77*
Cc1c(C(=O)OCC(C)C)[nH]c2c1C(=O)CC(c1cccs1)C2 (stereo not drawn)	64*	51*	2	37	-19	-144	49	50*
CCOC(=O)c1cc(CC)sc1NC(=O)c1cc([N+](=O)[O-])ccc1N1CCOCC1	91*	59*	-1	17	18	·	38	60*
CCCCOc1ccccc1NC(=O)Cn1c(-c2nonc2N)nc2ccccc21	73*	59*	-1	31	35*	-142	30	64*	697 NFkB conf=-56
CCc1ccc(/C=N/NC(=O)c2cc(C3CC3)nc3ccc(Br)cc23)s1	60*	56*	1	-6	-42	20	21	40*
COc1cc(/C=N/O)ccc1OCc1ccc(C(=O)O)cc1	0	85*	-3	-117	85*	20	67*	·	697 NFkB conf=48*
O=[N+]([O-])c1ccccc1COc1ccc(Cl)c2cccnc12	·	-76	0	-80	-306	-18	·	·	697 NFkB conf=-312
Nc1c(C(=O)Nc2ccccc2)nnn1-c1ccc2c(c1)OCCO2	·	-157	0	-84	-234	14	-100	·
CCOC(=O)c1cc(CC)sc1NC(=O)c1ccc(N2CCOCC2)c([N+](=O)[O-])c1	·	-9	-2	13	1	·	·	·
Nc1ccccc1C#Cc1ccccc1	53*	55*	-1	-36	-255	·	-80	54*	697 NFkB conf=-76
CC(=O)C1=C(O)C(=O)N(Cc2ccccc2)C1c1ccc(Br)cc1 (stereo not drawn)	·	3	0	21	14	3	·	·
